Positions count from the first letter of the chain named.

These results are taken from publication PMC5726523 (Nature chemistry, 2017).

The target in assay [1] is T1, K155 of SIN3A (Homo sapiens, UniProt Q96ST3).
T1 sequence (Q96ST3 1-400): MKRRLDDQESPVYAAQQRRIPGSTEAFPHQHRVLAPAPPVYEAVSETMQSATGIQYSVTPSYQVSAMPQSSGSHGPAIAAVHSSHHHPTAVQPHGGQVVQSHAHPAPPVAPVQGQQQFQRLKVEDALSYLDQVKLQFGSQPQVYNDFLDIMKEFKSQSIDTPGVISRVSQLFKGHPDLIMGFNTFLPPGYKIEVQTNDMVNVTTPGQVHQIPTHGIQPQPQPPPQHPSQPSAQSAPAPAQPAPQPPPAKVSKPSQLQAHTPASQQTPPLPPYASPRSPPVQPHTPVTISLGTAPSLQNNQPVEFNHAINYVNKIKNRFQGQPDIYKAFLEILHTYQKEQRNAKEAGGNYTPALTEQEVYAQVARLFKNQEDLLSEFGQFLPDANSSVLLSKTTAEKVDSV
Description: gel-based ABPP, blockade of probe labeling of SIN3A. The assay is classed as binding. The following applies: read-out: apparent IC50, blockade of probe labeling of K155, lysates of HEK293T cells expressing Flag-SIN3A a.a. 1-400.

For assay [2], the target named is T2, K155 of SIN3A (Homo sapiens, UniProt Q96ST3).
T2 sequence (Q96ST3 1-1273): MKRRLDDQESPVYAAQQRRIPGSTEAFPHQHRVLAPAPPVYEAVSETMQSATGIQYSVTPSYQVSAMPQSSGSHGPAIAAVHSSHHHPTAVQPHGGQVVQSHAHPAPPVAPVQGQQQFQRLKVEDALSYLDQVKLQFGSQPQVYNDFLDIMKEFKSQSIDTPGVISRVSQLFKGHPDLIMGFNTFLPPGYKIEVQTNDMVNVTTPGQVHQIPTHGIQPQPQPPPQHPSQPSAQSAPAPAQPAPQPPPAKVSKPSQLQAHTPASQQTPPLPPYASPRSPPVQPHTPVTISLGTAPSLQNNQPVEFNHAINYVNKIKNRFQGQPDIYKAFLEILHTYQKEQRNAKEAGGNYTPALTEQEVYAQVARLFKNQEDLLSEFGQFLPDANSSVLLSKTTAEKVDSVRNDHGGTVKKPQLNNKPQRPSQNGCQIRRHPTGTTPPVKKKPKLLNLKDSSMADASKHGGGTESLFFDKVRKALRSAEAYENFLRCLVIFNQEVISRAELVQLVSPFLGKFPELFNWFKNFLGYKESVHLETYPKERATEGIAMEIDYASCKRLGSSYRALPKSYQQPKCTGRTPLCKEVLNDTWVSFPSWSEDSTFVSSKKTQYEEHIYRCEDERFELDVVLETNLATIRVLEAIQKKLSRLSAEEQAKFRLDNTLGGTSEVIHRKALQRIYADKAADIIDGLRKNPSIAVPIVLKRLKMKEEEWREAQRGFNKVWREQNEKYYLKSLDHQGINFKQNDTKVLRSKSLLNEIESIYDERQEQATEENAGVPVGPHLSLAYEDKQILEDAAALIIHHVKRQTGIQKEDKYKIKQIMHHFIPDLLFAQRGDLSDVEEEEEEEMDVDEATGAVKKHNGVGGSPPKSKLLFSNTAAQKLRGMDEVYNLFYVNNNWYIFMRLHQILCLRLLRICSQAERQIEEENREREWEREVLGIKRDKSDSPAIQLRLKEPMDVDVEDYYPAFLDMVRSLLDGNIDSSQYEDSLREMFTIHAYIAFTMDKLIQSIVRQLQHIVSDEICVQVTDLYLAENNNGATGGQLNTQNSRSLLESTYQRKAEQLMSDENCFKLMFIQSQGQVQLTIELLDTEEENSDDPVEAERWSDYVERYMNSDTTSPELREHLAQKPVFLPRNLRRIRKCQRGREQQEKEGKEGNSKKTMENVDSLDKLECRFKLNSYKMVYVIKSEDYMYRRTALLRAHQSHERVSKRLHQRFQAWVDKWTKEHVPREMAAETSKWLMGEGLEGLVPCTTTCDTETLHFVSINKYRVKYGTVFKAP
As to the kind of experiment: competitive isoTOP-ABPP, SIN3A K155. The assay is classed as binding. The following applies: 50 μM, human cancer cell proteomes. The method in brief:
(§1)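 Human cancer cell proteomes were pretreated with an amine-reactive electrophilic fragment (50–100 μM) or DMSO, then probe 1 (100 μM). Labeled proteins were CuAAC-conjugated to isotopic TEV-cleavable azide-biotin tags (DMSO heavy, fragment light), combined and analysed by isoTOP-ABPP. R = DMSO/fragment MS1 peak ratio of probe-labeled peptides. R ≥ 4 (≥75% loss of enrichment) defines liganding.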

In assay [3] the target is T3, TGIF1-SIN3A interaction (Homo sapiens, UniProt Q96ST3).
T3 sequence (Q96ST3 1-400): T1 sequence (Q96ST3 1-400)
Description: SILAC co-immunoprecipitation-MS proteomics, SIN3A-TGIF1. Type of assay: biochemical. The following applies: 50 μM, 1 h, co-IP MS proteomics. An outline of the steps:
(§2)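 HEK293T cells were metabolically labeled with isotopically differentiated amino acids. Heavy cells were transfected with Flag-SIN3A and light cells with Flag-GFP. Cells were lysed and anti-Flag immunoprecipitated. Heavy and light IPs were combined, trypsin-digested and run on LC-MS/MS. SIN3A interactors were proteins enriched >five-fold over GFP. Paired comparisons were WT vs K155W-SIN3A, and DMSO vs test compound (50 μM, 1 h) on WT.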

For assay [4], the target named is T4, TGIF2-SIN3A interaction (Homo sapiens, UniProt Q96ST3).
T4 sequence (Q96ST3 1-400): T1 sequence (Q96ST3 1-400)
As to the kind of experiment: SILAC co-immunoprecipitation-MS proteomics, SIN3A-TGIF2. The assay is classed as biochemical. The following applies: 50 μM, 1 h, co-IP MS proteomics. The method in brief: as §2

In assay [5] the target is T5, SIN3A-TGIF1 interaction (Homo sapiens, UniProt Q96ST3).
T5 sequence (Q96ST3 1-400): T1 sequence (Q96ST3 1-400)
Description: co-immunoprecipitation western blot, Flag-SIN3A / Myc-TGIF1. The assay is classed as biochemical. The following applies: 50 μM, 1 h, anti-Myc blotting. The method in brief:
(§3)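 Flag-SIN3A (a.a. 1-400, WT or K155 mutants) or Flag-GFP was co-expressed in HEK 293T cells with Myc-TGIF1 or Myc-TGIF2. Lysates were treated with DMSO or test compound (50 μM, 1 h), immunoprecipitated and analysed by anti-Myc western blot. Four biological replicates, mean ± SD. Unpaired Student's t-test, WT + compound vs K155R + compound.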
(In general: Immunoblotting shows a protein as a band on a membrane.)

Assay [6] concerns the target T6, SIN3A-TGIF2 interaction (Homo sapiens, UniProt Q96ST3).
T6 sequence (Q96ST3 1-400): T1 sequence (Q96ST3 1-400)
Description: co-immunoprecipitation western blot, Flag-SIN3A / Myc-TGIF2. Type of assay: biochemical. The following applies: 50 μM, 1 h. The method in brief: as §3

In assay [7] the target is T7, SIN3A K155R-TGIF1 interaction (Homo sapiens, UniProt Q96ST3, K155R).
T7 sequence (Q96ST3 1-400 K155R): T1 sequence (Q96ST3 1-400) with K155R
Description: co-immunoprecipitation western blot, Flag-SIN3A K155R / Myc-TGIF1. The assay is classed as biochemical. The following applies: 50 μM, 1 h. An outline of the steps: as §3

For assay [8], the target named is K35 in transthyretin TTR (Homo sapiens, UniProt P02766). As to the kind of experiment: competitive isoTOP-ABPP, TTR K35. Type of assay: binding. The following applies: compared with fragments 29 and 30. The method in brief: as §1
In assay [9] the target is T8, NUDT2 (Homo sapiens, UniProt P50583). As to the kind of experiment: gel-based ABPP, blockade of probe labeling of NUDT2. Type of assay: binding. The following applies: read-out: apparent IC50, blockade of probe labeling of NUDT2. An outline of the steps:
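Flag-tagged NUDT2 was recombinantly expressed in HEK 293T cells. Samples were treated with test compound, then a lysine-reactive probe, and analysed by gel-based ABPP. Apparent IC50 is from blockade of probe labeling of the liganded lysine.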

For assay [10], the target named is T8, NUDT2. As to the kind of experiment: NUDT2 substrate assay. Type of assay: biochemical. The following applies: compared with gel-based ABPP IC50 of 2 μM.
In assay [11] the target is K89 of NUDT2 (Homo sapiens, UniProt P50583). As to the kind of experiment: competitive isoTOP-ABPP, NUDT2 K89. The assay is classed as binding. An outline of the steps:
as §1

T8 sequence (P50583 whole entry): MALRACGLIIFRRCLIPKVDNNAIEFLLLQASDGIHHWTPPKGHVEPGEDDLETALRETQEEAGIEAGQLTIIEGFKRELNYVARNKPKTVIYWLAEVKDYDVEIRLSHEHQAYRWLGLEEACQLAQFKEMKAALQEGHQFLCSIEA
Sequence of K89 of NUDT2 (P50583 whole entry): as above

In general, IC50 refers to the concentration that gives 50% inhibition. Regarding `O=C(Oc1c(F)c(F)c(F)c(F)c1F)c1cc(C(F)(F)F)cc(C(F)(F)F)c1` [fragment 21], the IC50 in [1] was 5 µM. In assay [2], the “R value (DMSO/fragment) for tryptic peptide containing K155” value worked out at 20 and the “blockade of probe 1 labeling of K155” value is recorded as over 95%. For the same compound, the “effect on TGIF1-SIN3A interaction” value in assay [3] is given as “strongly blocked”. Besides, in [4], the “effect on TGIF2-SIN3A interaction” value is recorded as “marginal effect”. Besides, the “effect on co-immunoprecipitation of TGIF1 with SIN3A” value in assay [5] was “blocked”. Also, the “effect on co-immunoprecipitation of TGIF2 with SIN3A” value in [6] was “partial blockade”. The “effect on SIN3A-TGIF1 interaction with K155R mutant” value in assay [7] is recorded as “conferred resistance”.
As to `O=C(Oc1ccc([N+](=O)[O-])cc1[N+](=O)[O-])c1cc(C(F)(F)F)cc(C(F)(F)F)c1` [fragment 31], the “targeting of K35 of TTR” value in assay [8] is reported as “preferentially targeted”.
As for `COC(=O)NC(=NC(=O)OCC1c2ccccc2-c2ccccc21)n1cccn1` [fragment 49], the 50% inhibitory concentration (IC50) in [9] was 2 µM. Moreover, the “IC50, inhibition of NUDT2 activity” value in assay [10] is recorded as “equivalent IC50 value”. Moreover, the “reactivity with K89 of NUDT2” value in assay [11] was “preferentially reacting”.
